High-throughput results from PubChem BioAssay.
An excerpt weighted towards active compounds, which were near 2.6% of everything screened.
SENP8 block-1 = blocks the human protease SENP8; 330,000 compounds, 1.2% hits; AID 2540; purified SENP8, Z-RLRGG-aminoluciferin cleavage, luminescence; inhibition, % at 10 µM; in the data active means inhibition above about 50%
Target sequence (Q96LD8 whole entry, looked up): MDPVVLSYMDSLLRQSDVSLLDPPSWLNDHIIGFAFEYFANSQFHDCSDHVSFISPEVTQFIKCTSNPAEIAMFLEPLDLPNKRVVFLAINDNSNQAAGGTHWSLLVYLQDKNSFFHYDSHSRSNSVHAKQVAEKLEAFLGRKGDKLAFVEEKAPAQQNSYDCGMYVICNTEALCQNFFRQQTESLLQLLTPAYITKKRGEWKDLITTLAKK
SENP7 inh = SENP7 protease inhibition; recombinant SENP7, Z-RLRGG-aminoluciferin luminescence, 40 min; inhibition, % at 5 µM; 330,000 compounds, 1.5% hits; AID 434973;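 active means inhibition above about 50% at the single test dose, limit read from the data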;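 further: plate controls were DMSO with enzyme for no effect and no enzyme buffer wells for full effect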
Target sequence (Q9BQF6 706-1050 limits assumed): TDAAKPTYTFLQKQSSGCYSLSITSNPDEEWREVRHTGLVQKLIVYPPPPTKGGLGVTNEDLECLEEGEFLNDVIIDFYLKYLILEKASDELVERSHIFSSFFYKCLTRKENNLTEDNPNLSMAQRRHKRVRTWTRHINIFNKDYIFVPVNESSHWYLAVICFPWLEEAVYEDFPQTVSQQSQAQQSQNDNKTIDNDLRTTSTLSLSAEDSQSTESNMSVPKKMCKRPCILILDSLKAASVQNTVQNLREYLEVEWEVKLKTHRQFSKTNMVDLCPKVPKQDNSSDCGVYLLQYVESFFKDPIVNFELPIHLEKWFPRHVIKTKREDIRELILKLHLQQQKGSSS
SENP1 inh = SENP1 (human) catalytic domain inhibition | recombinant SENP1 catalytic domain, CyPet-SUMO1-YPet FRET cleavage | inhibition, % at 10 µM | 360,000 compounds, 0.21% hits;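 active means inhibition at least 30% at 10 µM, raw YFP signal under a set limit, fluorescence ratio 0.5 to 1.5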;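 further: 0% = enzyme with DMSO and 100% = no enzyme wells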
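Assay system – human recombinant His6-tagged SENP1 catalytic domain enzyme · Input – SENP1 enzyme, 20 pM final · Buffer or medium – Tris pH 8 buffer plus EDTA, NaCl, BME, BSA, NP40, catalase · Schedule – 50 min reaction at room temperature · Technique – FRET read of cyan and yellow fluorescence · Control set – no-enzyme wells low, DMSO-plus-enzyme wells high control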
Platelet DG rel = modulates dense granule release in human platelets. human platelet-rich plasma, SFLLRN dense granule ATP release, luminescence. inhibition, %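 (compounds screened at 7.5 µM in platelet-rich plasma)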. 300,000 compounds, 0.22% hits. AID 1663;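 active means mean replicate score, as percent of positive control, at or above 50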
SENP8 block-2 = SENP8 (human) protease inhibition. Q96LD8. recombinant SENP8, Nedd8 substrate fluorescence. inhibition, % at 20 µM. 360,000 compounds, 0.64% hits; in the data active means inhibition mostly above about 40%, no sharp cut-off; inactive means mostly below about 27%
SENP6 block = SENP6 protease inhibition | inhibition, % at 10 µM | AID 2599 | Recombinant SENP6 catalytic domain, aminoluciferin luminescence | Q9GZR1 | 330,000 compounds, 1.8% hits;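 active means inhibition above about 50% at the single tested dose, limit read from the data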;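 further: plate controls were DMSO wells with enzyme for no effect and DMSO wells lacking enzyme for full effect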
SENP1 inh conf = confirmation of human SENP1 SUMO protease inhibitors; recombinant SENP1, CyPet-SUMO1-YPet FRET cleavage; shares compounds with SENP1 inh; 520 compounds, 34% hits; AID 651678; inhibition, % at 10 µM; in the data active means inhibition mostly above about 35%, no sharp cut-off; inactive means mostly below about 32%;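 further: 0% = enzyme with DMSO and 100% = no enzyme control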
SENP1 kin conf = confirmation of human SENP1 SUMO protease inhibitors, kinetic. shares compounds with SENP1 inh. recombinant SENP1, CyPet-SUMO1-YPet FRET kinetic cleavage. inhibition, % at 10 µM. 520 compounds, 26% hits. AID 651690; in the data active means inhibition mostly above about 32%, no sharp cut-off; inactive means mostly below about 29%;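 further: 0% = DMSO with enzyme and 100% = no enzyme substrate only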
* hit, by the source's call; / = no result shown.

SMILES | SENP8 block-1 | SENP7 inh | SENP1 inh | Platelet DG rel | SENP8 block-2 | SENP6 block | SENP1 inh conf | SENP1 kin conf
COc1ccc(N2C(=O)C3C(C2=O)C(C(=O)c2ccc(Cl)cc2)N2CCCC32)cc1 (stereo not given) | 10 | -1 | 71* | 0 | 4 | -7 | 77* | 50*
C=CCn1c(SCC(N)=O)nc2sc3c(c2c1=O)CCC3 | -10 | 9 | -1 | 11 | 1 | 3 | / | /
CC(C)Nc1ccc(C(CC(N)=O)NC(=O)Cc2cccc3ccccc23)cc1[N+](=O)[O-] (stereo not given) | 6 | -3 | 41* | -1 | 18 | -6 | -6 | -5
O=C(Nc1ccc(CN2CCOCC2)cc1)c1cc2ccccc2o1 | -2 | 9 | 1 | -3 | 3 | -8 | / | /
NNC(=O)c1cc(-c2ccc(N)cc2)nc2ccc(Br)cc12 | -8 | -1 | 49* | 8 | -11 | -3 | 26 | 23
COc1ccc(NC(=O)CC#N)cc1OC | -3 | 7 | 53* | -1 | 8 | -10 | -4 | 1
Cc1cc(NC(=O)CSc2nc3ccccc3cc2C#N)no1 | 6 | -3 | 55* | -3 | -15 | -10 | 60* | 50*
COc1ccc(C(=O)Nc2ccccc2C(=O)Nc2ccccc2C(=O)O)cc1 | -16 | -12 | -9 | 16 | -15 | 23 | / | /
COCc1nnc(NC(=O)c2ccc(OC)cc2OC)s1 | -8 | 11 | 48* | -5 | 23 | -23 | -10 | 0
CCOC(=O)C1=C(c2ccccc2)NC(=O)NC1c1cc(Cl)c(O)c(OC)c1 (stereo not given) | 0 | -8 | 32* | 3 | 11 | 12 | 30 | 23
O=C(O)CCCC(=O)Nc1cccc2cccnc12 | 3 | 8 | 34* | -13 | 2 | -3 | 2 | -4
c1ccc(N2CCN(c3nc4cc5c(cc4s3)OCCO5)CC2)cc1 | 5 | -3 | 2 | 12 | 13 | -4 | / | /
COc1cc(S(=O)(=O)Nc2ccc3c(c2)C(=O)N(C)C3=O)ccc1NC(C)=O | 9 | 2 | 54* | / | -80 | -11 | 41* | 43*
CSc1ncc(CNc2cc([N+](=O)[O-])ccc2C)c(N)n1 | -10 | 14 | 37* | -1 | 23 | -12 | 3 | 9
CN1C(=O)N(C)c2cccc3cccc1c23 | 1 | 7 | -2 | 0 | 11 | 1 | / | /
COc1cccc2c1-c1c(O)cccc1C2=O | 6 | -1 | 31* | -1 | 12 | 4 | 42* | 26
COC(=O)c1ccc(NC(=O)Nc2ccc(OC)cc2)cc1 | -16 | -11 | 0 | 4 | 7 | -21 | / | /
CCN1/C(=C\C=C2\C(=O)N(C)C(=S)N2C)Sc2ccccc21 | 9 | 5 | 37* | 7 | 21 | -4 | -9 | -11
O=C(Nc1nc2ccccc2s1)c1ccccc1[N+](=O)[O-] | 1 | -20 | 0 | 6 | 4 | 20 | / | /
Cc1cc(NC(=O)CCC(=O)NNC(=O)c2ccc(C(C)(C)C)cc2)no1 | -13 | 5 | 2 | -2 | -10 | -13 | / | /
CCO/N=C(\N)c1[nH]ncc1Br | 2 | 3 | 2 | 4 | 27 | -6 | / | /
COc1ccc(/C=C2\SC(=S)N(CCC(=O)NC3=NCCS3)C2=O)cc1OC | 8 | 11 | 53* | 24 | 18 | 14 | 9 | 17
Cc1ccc(NC(=O)c2cc(-c3ccco3)on2)cc1 | -1 | 19 | 2 | -1 | -12 | 2 | / | /
CC(C)C(NC(=O)C12CC3CC(CC(C3)C1)C2)C(=O)N/N=C/C1=C(N2CCOCC2)C(=C\c2ccc([N+](=O)[O-])cc2)/CC1 (stereo not given) | -2 | 3 | 75* | 7 | 14 | -2 | 24 | 7
COC(=O)C1=CC(C(=O)c2cccs2)=NN(c2ccc(OC)cc2)C1C(=O)OC (stereo not given) | 3 | 3 | 61* | -1 | 36 | 7 | 60* | 39*
SMILES | SENP8 block-1 | SENP7 inh | SENP1 inh | Platelet DG rel | SENP8 block-2 | SENP6 block | SENP1 inh conf | SENP1 kin conf
COC(=O)c1cc(COc2ccc3oc(C)c(C(=O)OC)c3c2)c(C)o1 | -2 | -1 | 2 | -13 | 4 | -7 | / | /
COc1cc(-c2cc(C(=O)NCc3ccc(S(N)(=O)=O)cc3)c3ccccc3n2)cc(OC)c1OC | -2 | -7 | -1 | 1 | -324 | -16 | / | /
CCn1c(C)cc(C=C2C(=O)c3ccccc3C2=O)c1C | / | / | -23 | 10 | 14 | / | / | /
COc1ccc(-c2nc(-c3cccnc3)no2)cc1OC | 5 | 24 | 3 | -6 | -14 | 11 | / | /
COc1ccc(-c2c(O)c(C#N)c(-c3ccccc3)n(-c3ccc(OC)cc3)c2=O)cc1 | -8 | 4 | 78* | -8 | -291 | -12 | 2 | 5
CCCC(=O)Nc1nc2ccc(OCC)cc2s1 | -6 | -15 | -2 | -7 | -2 | -11 | / | /
O=C1C=C(c2cccc(Cl)c2O)C[C@@H](c2ccc(Cl)cc2)C1 | 1 | 2 | 58* | / | 14 | 13 | 99* | 76*
CC1CCN(c2nc3ccc(C(=O)NCCCN4CCCCC4)cc3s2)CC1 | -4 | -3 | 1 | 5 | -1 | 0 | / | /
Cc1ccc(OCC(=O)Nc2ccc(S(=O)(=O)N3CCOCC3)cc2)c(C)c1 | -1 | -12 | -2 | -5 | 9 | -25 | / | /
COc1ccc2c(C)cc(SCC(=O)N3CCOCC3)nc2c1 | 6 | 3 | 67* | -5 | -47 | 1 | 50* | 36*
Cc1cccc(C(=O)O/N=C(\N)c2ccc(Cl)cc2)c1 | 22 | 50 | 3 | 14 | 13 | 25 | / | /
O=[N+]([O-])c1ccc(-c2cn3c(n2)SCC3)cc1 | 4 | 7 | 31* | -20 | 16 | -4 | 9 | 9
COc1cc2oc(=O)cc(CN3CCOCC3)c2cc1Cl | / | / | 4 | / | -19 | / | / | /
CC(C)C[C@H]1CN([C@@H](Cc2ccc(O)cc2)CN2CCC[C@@H]2CN2C(=S)NC[C@@H]2Cc2ccccc2)C(=S)N1CCc1ccccc1 | / | / | 1 | / | 17 | / | / | /
NC(=O)CCC(C(=O)O)N1C(=O)c2ccc(O)cc2C1=O (stereo not given) | -7 | -14 | 44* | 0 | 5 | 3 | 37* | 24
